Only some compounds are listed: those with a hit (about 1.6% of all), similar ones and a draw of the others.
LMPTP inh = blocks human LMPTP phosphatase; 360,000 tested, 0.22% active; inhibition, % at 20 µM; AID 651560; recombinant LMPTP-A, OMFP fluorogenic substrate, fluorescence intensity; P24666;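 active = compounds that cut the enzyme signal by at least half of the control window in the single-dose screen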;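 note: plate controls were DMSO wells with enzyme plus substrate for no effect and substrate without enzyme for full effect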
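Assay system: LMPTP-A, protein tyrosine phosphatase of low molecular weight / Medium: pH 6.0 Bis-Tris buffer with DTT and Triton X-100 / Schedule: 50 min enzyme reaction at room temperature, protected from light / Measured by: endpoint fluorescence intensity from OMFP dephosphorylation / Read-out basis: % inhibition relative to no-enzyme and uninhibited control wells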
STEP block = STEP (human) phosphatase inhibition. 360,000 tested, 0.25% active. P54829. recombinant STEP, OMFP fluorogenic substrate, fluorescence. inhibition, % at 20 µM. AID 588621;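 active = inhibition at 20 µM, scaled per plate between control wells, above about 37%, limit read from the data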;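 note: 0% = DMSO with enzyme and substrate and 100% = substrate only without enzyme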
Target sequence (P54829 whole entry, looked up): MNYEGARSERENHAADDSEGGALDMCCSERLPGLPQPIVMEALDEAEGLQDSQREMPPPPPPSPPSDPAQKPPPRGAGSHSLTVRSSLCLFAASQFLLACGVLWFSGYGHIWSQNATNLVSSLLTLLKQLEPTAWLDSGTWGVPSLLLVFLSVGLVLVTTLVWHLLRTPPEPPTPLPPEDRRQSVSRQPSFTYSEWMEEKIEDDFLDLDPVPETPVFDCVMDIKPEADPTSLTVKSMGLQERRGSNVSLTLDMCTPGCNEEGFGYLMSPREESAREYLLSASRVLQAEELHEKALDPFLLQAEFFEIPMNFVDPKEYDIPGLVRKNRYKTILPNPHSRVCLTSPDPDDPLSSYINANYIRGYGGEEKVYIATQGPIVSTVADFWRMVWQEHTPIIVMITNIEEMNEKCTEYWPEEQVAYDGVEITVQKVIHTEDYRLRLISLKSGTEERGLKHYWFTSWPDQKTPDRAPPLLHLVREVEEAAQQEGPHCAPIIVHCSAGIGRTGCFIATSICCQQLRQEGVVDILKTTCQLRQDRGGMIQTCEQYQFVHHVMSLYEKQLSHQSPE
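System: STEP phosphatase, cell-free reaction; Buffer or medium: Bis-Tris pH 6.0 buffer with DTT, detergent; Incubation: 20 min at room temperature, dark; Measured by: fluorescence, 480/540 nm.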
Scp-1 inhibitor = inhibitors of human Scp-1 phosphatase; Q9GZU7; 340,000 tested, 0.88% active; Recombinant Scp1, phosphopeptide, malachite green phosphate absorbance; inhibition, % at 20 µM;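 active = inhibition above about 50% at 20 µM, limit read from the data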;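 note: plate controls were DMSO wells with enzyme for no effect and wells lacking enzyme for full effect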
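Material: truncated SCP-1 phosphatase (76-261aa) / Buffer or medium: 50 mM Tris acetate pH 5.5, 0.005% Tween-20, 10 mM MgCl2 / Compound dosing: one concentration, 20 µM, with 1.0% DMSO / Incubation: 45 min room-temperature reaction, 5 min colour, 30 min stabiliser / Detection: colorimetric free-phosphate detection, absorbance 630 nm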
CFTR F508del cor = correctors of CFTR F508del function in bronchial epithelial cells; CFBE cells, YFP halide quenching; stimulated with forskolin plus potentiator P3; % fluorescence drop versus neutral controls; AID 720511; activity (quench increase), % at 7.58 µM; 350,000 tested, 0.36% active;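 active = mean added fluorescence quench of at least 8% versus neutral control, with both replicates also reaching 8%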;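 note: cells transiently co-express mutant CFTR-F508del with the halide-sensitive YFP; corrector assay measuring rescue of mutant channel to the surface after 24 h compound exposure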
DNMT1 block = inhibitors of human DNMT1. DNMT1 molecular beacon, Hinp1I cleavage, fluorescence. inhibition (reported as % activation of signal), % at 10 µM. 360,000 tested, 0.83% active. AID 588458; in the data active = inhibition above about 50%
SUMO1-SIM PPI = modulators of human SUMO1-mediated protein-protein interactions; P63165; SUMO1 binding to a labelled peptide, TR-FRET, 1 h; inhibition, % at 20 µM; 360,000 tested, 0.33% active; AID 602429; in the data active = inhibition above about 37%
DNMT1 interf DR = counter-screen for DNMT1 inhibitors: spectral interference, dose response; shares compounds with DNMT1 block; IC50, µM; molecular beacon fluorescence; 200 tested, under 10 active; call rule not given here
DNMT1 confirm = confirmation of human DNMT1 inhibitors; 2,300 tested, 8% active; shares compounds with DNMT1 block; DNMT1 molecular beacon HinP1I cleavage, fluorescence; inhibition, % at 10 µM;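 active = average inhibition of at least 30% in the single-concentration confirmation test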
DNMT1 interf = beacon fluorescence artifact counter-screen; 2,300 tested, 1% active; activation (fluorescence interference), % at 10 µM; shares compounds with DNMT1 block; DNMT1 molecular beacon spectral interference counterscreen, fluorescence 485/520;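 active = activation of at least 30% at 10 µM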;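 note: DNMT1 catalytic domain with a HinP1I cleavage step and a FAM/dabcyl DNA beacon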
Starred values were filed as active, the others as inactive; · = not tested or not shown.

SMILES	LMPTP inh	STEP block	Scp-1 inhibitor	CFTR F508del cor	DNMT1 block	SUMO1-SIM PPI	DNMT1 confirm	DNMT1 interf	others
Cc1cc(SCC(=O)NC(=O)NCc2ccco2)nc2c(C)cccc12	-2	3	41	·	53*	6	0	0
COc1ccc(Cc2c(-c3ccco3)nc3ccc(Br)cn23)c(C)c1	20	4	·	-2	102*	5	13	2
NC(=O)c1sc2nc3c(c(-c4ccco4)c2c1N)CCC3	2	5	0	-2	75*	13	12	12
C[C@@H]1CN([C@H](C)CO)C(=O)c2cc(NS(=O)(=O)c3cn(C)cn3)ccc2O[C@@H](C)CCCCO[C@H]1CN(C)CC1CCCCC1	·	·	·	0	·	·	·	·
Cc1ccc(/C=N/NC(=O)c2cccc(S(=O)(=O)Nc3ccccc3Cl)c2)o1	0	4	-14	2	0	35	·	·
O=c1c(-c2c(O)cc(O)c3c(=O)cc(-c4ccc(O)cc4)oc23)c(-c2ccc(O)cc2)oc2cc(O)cc(O)c12	15	-3	53*	-3	93*	50*	12	7
COc1ccc2c3c([nH]c2c1)C(C)N(CCC(=O)NN)CC3 (stereo not drawn)	0	8	-6	1	64*	-3	4	4
Cc1ccc(-c2nnn3c2nc(NCCc2ccc(S(N)(=O)=O)cc2)c2ccccc23)cc1	21	2	-2	·	89*	-4	7	-2
CC1(C(=O)NS(=O)(=O)c2ccc3c(c2)CCO3)CCN1C(=O)C1(c2ccc(Cl)cc2)CC1 (stereo not drawn)	-2	-2	·	1	1	4	·	·
O=C(Cc1cccs1)Nc1nncs1	-1	-2	-2	·	9	10	·	·
CCS(=O)(=O)Nc1ccc2c(c1)C(=O)N(C)C[C@@H](OC)[C@@H](C)CN(C(=O)NC(C)C)[C@H](C)CO2	·	·	·	2	·	·	·	·
CCc1c(O)nc2sc3ccccc3n2c1=O	0	0	-7	·	0	-1	·	·
O=c1[nH]c2cc(O)ccc2c2ccccc12	-1	-2	·	2	1	7	·	·
CCOC(=O)C1CCCN(C(=O)c2cc3c(=O)n4ccccc4nc3s2)C1 (stereo not drawn)	1	-1	2	-1	87*	-34	2	4
Cc1ccnc(NS(=O)(=O)c2ccc(NC(=O)Cc3ccc(F)cc3)cc2)n1	-2	-2	-1	1	4	3	·	·
COc1ccccc1C(=O)Nc1sc2c(c1C(=O)NCc1ccco1)CCCC2	0	-2	-10	·	51*	-2	-1	-4
CCCOc1nc2ccccc2cc1/C=C/C(=O)O	1	1	-3	3	15	-6	·	·
Cc1ccc(C)c(SCC(=O)NC(=O)NC2CCCC2)c1	1	-1	-1	1	74*	-2	2	3
CCN(CC)c1nc(N)c2c(N)nc(OC)cc2c1C#N	21	8	-4	2	81*	52*	2	2
O=C(Cc1ccc(F)cc1)N/N=C/c1ccccn1	-2	2	-4	2	66*	0	1	-1
Cc1cccc(NC(=O)CCc2nc3sc4c(c3c(=O)[nH]2)CCCC4)c1	0	-2	4	-6	4	0	·	·
CCNC(=S)N/N=C/c1c(C)nn(-c2cccc(Cl)c2)c1Cl	1	0	11	·	-2	-5	·	·
